Laboratory results from PubChem BioAssay AID720717 (ICCB-Longwood Screening Facility, Harvard Medical School, 2013).
Screen size: about 51,000 compounds; about 150 (0.29%) were called active. Only a selection was taken, and actives are over-represented in it overall. A number with no mark means an inactive call.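 The calls were made as follows: active = both repeat wells score below -2 in polarization z-score versus plate sample wells, excluding overly bright wells; inactive = the rest.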

Tested on: LANA (ORF73) N-terminal peptide binding to nucleosomes, Human herpesvirus 8
Test: inhibitors of KSHV LANA-nucleosome binding, primary screen, biochemical, fluorescence polarization, FITC-LANA1-23, chicken nucleosomes (AID 720717)
Conditions: FITC-LANA1-23 / chicken nucleosome fluorescence polarization; stronger effect = lower value
Summary of the method: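 Material: Purified chicken nucleosomes with FITC-labelled LANA N-terminal peptide (1-23) | Reagent: 50 nM FITC-LANA1-23 probe | Medium: TEN-BT buffer, pH 7.5 | Times: 10–45 min incubation at room temperature | Detection: Fluorescence polarization | Replication: Duplicates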

Row | SMILES | z-score
1 | Cc1cccc(NC(=O)OC2CN3CCC2CC3)c1 (stereo not given) | -0.799
2 | O=C(c1ccccc1)c1cc(Cl)ccc1NC(=O)C(F)(F)F | -0.891
3 | CCOC(=O)c1sc2nc3c(cc2c1N)CN(C)CC3 | 0.365
4 | CC1(C)CC(Nc2nc(Cl)c(C#N)c(Cl)c2Cl)CC(C)(C)N1 | -1.52
5 | CN1CCc2c(c(S)[nH]c(=S)c2C#N)C1 | -3.73 (active)
